From ChEMBL document CHEMBL1811873, “Peroxisome proliferator-activated receptor agonists with phenethylphenylphthalimide skeleton derived from thalidomide-related liver X receptor antagonists: relationship between absolute configuration and subtype selectivity” (Bioorg Med Chem, 2011) come the findings set out here.

Common to all, as to type: functional, cell-based
Test [1] deals with T1, Bile acid receptor (Homo sapiens) (UniProt Q96RI1).
T1 sequence (whole entry): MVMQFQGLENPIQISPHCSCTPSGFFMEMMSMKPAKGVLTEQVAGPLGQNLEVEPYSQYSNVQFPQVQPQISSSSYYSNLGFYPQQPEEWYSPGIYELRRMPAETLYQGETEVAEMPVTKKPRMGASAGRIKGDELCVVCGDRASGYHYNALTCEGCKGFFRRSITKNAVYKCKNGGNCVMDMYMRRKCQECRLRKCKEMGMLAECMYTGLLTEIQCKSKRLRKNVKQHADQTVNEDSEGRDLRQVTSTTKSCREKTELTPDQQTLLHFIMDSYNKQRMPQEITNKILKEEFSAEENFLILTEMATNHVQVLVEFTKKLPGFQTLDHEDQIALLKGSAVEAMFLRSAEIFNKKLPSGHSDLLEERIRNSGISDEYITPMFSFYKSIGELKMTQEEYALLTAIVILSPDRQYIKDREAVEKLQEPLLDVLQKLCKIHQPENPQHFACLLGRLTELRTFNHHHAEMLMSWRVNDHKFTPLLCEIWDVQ
The test is described as follows: Antagonist activity at FXR transfected in HEK293 cells by luciferase reporter gene assay.

The target of test [2] is T2, Peroxisome proliferator-activated receptor delta (Homo sapiens) (UniProt Q03181).
T2 sequence (whole entry): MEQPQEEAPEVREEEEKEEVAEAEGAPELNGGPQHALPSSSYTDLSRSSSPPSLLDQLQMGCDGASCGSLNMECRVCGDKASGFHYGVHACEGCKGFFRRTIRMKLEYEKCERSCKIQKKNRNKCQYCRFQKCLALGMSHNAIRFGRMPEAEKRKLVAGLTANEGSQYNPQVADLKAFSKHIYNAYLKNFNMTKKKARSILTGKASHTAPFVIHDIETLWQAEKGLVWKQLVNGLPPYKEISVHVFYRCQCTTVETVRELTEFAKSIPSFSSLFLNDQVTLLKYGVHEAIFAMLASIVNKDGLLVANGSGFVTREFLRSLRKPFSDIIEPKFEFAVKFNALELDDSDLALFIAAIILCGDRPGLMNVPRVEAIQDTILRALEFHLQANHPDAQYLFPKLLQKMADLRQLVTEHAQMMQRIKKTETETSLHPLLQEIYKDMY
Briefly: Agonist activity at human PPARdelta expressed in HEK293 after 8 hrs by luciferase reporter gene assay relative to GW501516. Summed up:
(§1)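 GAL4N-hPPAR LBD chimera with TK-MH100x4-LUC reporter in calcium-phosphate-transfected HEK293 (DMEM, 5% FBS), compounds added 8 h post-transfection. Luciferase was normalized to β-galactosidase. Percent efficacy (Emax) was taken at the maximal stimulatory response relative to 10 µM fenofibric acid (PPARα), 100 nM GW501516 (PPARδ) or 10 µM ciglitazone (PPARγ). Triplicate, at least twice.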

Test [3] concerns the target T3, Peroxisome proliferator-activated receptor gamma (Homo sapiens) (UniProt P37231).
T3 sequence (whole entry): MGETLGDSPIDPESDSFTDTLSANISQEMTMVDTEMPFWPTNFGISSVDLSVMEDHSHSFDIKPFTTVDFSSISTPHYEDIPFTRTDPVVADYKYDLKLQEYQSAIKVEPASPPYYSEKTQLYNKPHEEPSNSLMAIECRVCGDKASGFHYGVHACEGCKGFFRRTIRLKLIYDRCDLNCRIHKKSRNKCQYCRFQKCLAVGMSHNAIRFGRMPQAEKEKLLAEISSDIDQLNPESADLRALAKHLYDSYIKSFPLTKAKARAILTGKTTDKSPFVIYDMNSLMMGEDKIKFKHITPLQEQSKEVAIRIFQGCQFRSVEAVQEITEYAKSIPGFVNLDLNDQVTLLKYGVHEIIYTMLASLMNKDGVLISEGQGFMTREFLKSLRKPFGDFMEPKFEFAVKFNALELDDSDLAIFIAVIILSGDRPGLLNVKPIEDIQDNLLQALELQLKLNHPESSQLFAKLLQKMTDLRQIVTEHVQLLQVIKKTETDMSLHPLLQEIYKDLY
Briefly: Agonist activity at PPARgamma expressed in HEK293 after 8 hrs by luciferase reporter gene assay relative to ciglitazone. Summed up: as §1

Test [4] addresses T1, Bile acid receptor (Homo sapiens). The test is described as follows: Agonist activity at FXR transfected in HEK293 cells by luciferase reporter gene assay.
For test [5], the target named is T4, Peroxisome proliferator-activated receptor alpha (Homo sapiens) (UniProt Q07869).
T4 sequence (whole entry): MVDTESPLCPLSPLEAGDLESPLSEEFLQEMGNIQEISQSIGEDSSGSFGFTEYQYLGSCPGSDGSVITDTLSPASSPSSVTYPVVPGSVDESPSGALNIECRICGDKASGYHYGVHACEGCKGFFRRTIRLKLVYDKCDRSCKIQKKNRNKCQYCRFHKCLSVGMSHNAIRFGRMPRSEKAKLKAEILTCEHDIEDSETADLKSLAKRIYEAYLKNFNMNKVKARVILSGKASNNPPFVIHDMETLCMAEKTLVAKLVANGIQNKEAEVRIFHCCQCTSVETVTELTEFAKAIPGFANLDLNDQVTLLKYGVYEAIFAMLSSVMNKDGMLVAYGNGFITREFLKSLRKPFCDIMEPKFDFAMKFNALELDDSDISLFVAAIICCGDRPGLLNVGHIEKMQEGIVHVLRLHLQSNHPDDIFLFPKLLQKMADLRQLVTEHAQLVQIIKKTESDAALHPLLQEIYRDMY
Briefly: Agonist activity at human PPARalpha expressed in HEK293 after 8 hrs by luciferase reporter gene assay relative to fenofibric acid. Summed up:
as §1

Test [6] has as its target T5, Peroxisome proliferator-activated receptor alpha (Homo sapiens, UniProt Q07869).
T5 sequence (Q07869 whole entry): T4 sequence (whole entry)
Briefly: Agonist activity at human PPARalpha expressed in HEK293 after 8 hrs by luciferase reporter gene assay. In short, it runs like this: (§2)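 HEK293 cells grown in DMEM with 5% FBS at 37 °C in 5% CO2 were calcium-phosphate co-transfected with CMX-GAL4N-hPPAR LBD (subtype-specific), TK-MH100x4-LUC reporter and CMX β-galactosidase for normalization. Compounds were added 8 h post-transfection. Luciferase was read by luminometer and β-galactosidase by plate reader. Values are normalized averages; triplicate, repeated at least twice.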

The target of test [7] is T6, Peroxisome proliferator-activated receptor delta (Homo sapiens, UniProt Q03181).
T6 sequence (Q03181 whole entry): T2 sequence (whole entry)
Briefly: Agonist activity at PPARdelta expressed in HEK293 after 8 hrs by luciferase reporter gene assay. Summed up:
as §2

The target of test [8] is T7, Peroxisome proliferator-activated receptor gamma (Homo sapiens, UniProt P37231).
T7 sequence (P37231 whole entry): T3 sequence (whole entry)
Briefly: Agonist activity at PPARgamma expressed in HEK293 after 8 hrs by luciferase reporter gene assay. In short, it runs like this: as §2

The source made the active and inactive calls. No cut-off for these calls is given here.

Take `O=C(O)CCCCCOc1ccc(CCc2ccc(N3C(=O)c4ccccc4C3=O)cc2)cc1`: the result in test [1] and in test [4] was inactive. For the same compound, the Emax in test [2] stood at 0%; in test [3] it was 6%; in test [5] it was 0%.

On to `O=C(O)c1ccc(CCc2ccc(N3C(=O)c4ccccc4C3=O)cc2)cc1`, for which the Emax was found to be 0% in test [2], 2% in test [3] and 14% in test [5]. Also, the EC50 in test [6] turned out to be 33 µM.

For the compound `CCCOc1cc(N2C(=O)c3ccccc3C2=O)ccc1CCc1ccc(C[C@@H](CC)C(=O)O)cc1`, the figures for the Emax in test [2], in test [3] and in test [5] were 8%, 7% and 70%, respectively. Besides, in test [6], the EC50 turned out to be 2.5 µM.

`CCOc1cc(N2C(=O)c3ccccc3C2=O)ccc1CCc1ccc(C[C@H](CC)C(=O)O)cc1`: the Emax was found to be 29% in test [2], 62% in test [3] and 69% in test [5]. Besides, the EC50 in test [7] worked out at 1.9 µM; in test [6], 1.7 µM; in test [8], 3.2 µM.

In the case of `O=C(O)CCCCc1ccc(CCc2ccc(N3C(=O)c4ccccc4C3=O)cc2)cc1`, the Emax in test [2] amounted to 4%; in test [3], 7%; in test [5], 4%.

In the case of `CCOc1cc(N2C(=O)c3ccccc3C2=O)ccc1CCc1ccc(C[C@@H](CC)C(=O)O)cc1`, the figures for the Emax in test [2], in test [3] and in test [5] were 12%, 23% and 126%, respectively. Besides, the EC50 in test [7] stood at 9.7 µM; in test [6] it was 1.1 µM; in test [8], 6.9 µM.

With `O=C(O)CCCCCCc1ccc(CCc2ccc(N3C(=O)c4ccccc4C3=O)cc2)cc1`, the values for the Emax in test [2], in test [3] and in test [5] were 4%, 5% and 8%, respectively.

On to `CCOc1cc(N2C(=O)c3ccccc3C2=O)ccc1CCc1ccc(CC(CC)C(=O)O)cc1` (racemic), for which the result in test [1] and in test [4] was inactive. For the same compound, the Emax in test [2] came out at 33%; in test [3], 49%; in test [5], 102%. Besides, the 50% effective concentration (EC50) in test [7] came to 4.8 µM; in test [6] it was 1.4 µM; in test [8], 9.3 µM.

With `CCCCOc1cc(N2C(=O)c3ccccc3C2=O)ccc1CCc1ccc(CC(CC)C(=O)O)cc1` (centres undefined), the result in test [1] and in test [4] was inactive. Besides, the Emax came to 32% in test [2], 36% in test [3] and 63% in test [5]. The EC50 in test [7] is 3.2 µM; in test [6], 1.8 µM; in test [8], 7.9 µM.

On to `CCC(Cc1ccc(CCc2ccc(N3C(=O)c4ccccc4C3=O)cc2)cc1)C(=O)O` (centres undefined), for which the result in test [1] and in test [4] was inactive. For the same compound, the Emax came out at 22% in test [2], 42% in test [3] and 72% in test [5]. For the same compound, the figures for the EC50 in test [7], in test [6] and in test [8] were 14 µM, 6.6 µM and 11 µM, respectively.

Take `CC[C@H](Cc1ccc(CCc2ccc(N3C(=O)c4ccccc4C3=O)cc2OC)cc1)C(=O)O`: the Emax in test [2] was found to be 8%; in test [3] it was 40%; in test [5] it was 103%. Moreover, the EC50 in test [6] was determined as 4.5 µM; in test [8], 12 µM.

Consider `CCC(Cc1ccc(CCc2ccc(N3C(=O)c4ccccc4C3=O)cc2O)cc1)C(=O)O` (centres undefined), for which the Emax worked out at 7% in test [2], 21% in test [3] and 20% in test [5]. Besides, the EC50 in test [7] came out at 25 µM; in test [6], 14 µM; in test [8] it was 17 µM.

As to `CCC(Cc1ccc(CCc2ccc(N3C(=O)c4ccccc4C3=O)cc2OC)cc1)C(=O)O` (racemic), the result in test [1] and in test [4] was inactive. Also, the Emax in test [2] worked out at 24%; in test [3], 78%; in test [5] it was 73%. The results for the concentration for a half-maximal effect (EC50) in test [7], in test [6] and in test [8] were 11 µM, 3.4 µM and 8.5 µM, respectively.

In the case of `CC[C@@H](Cc1ccc(CCc2ccc(N3C(=O)c4ccccc4C3=O)cc2OC)cc1)C(=O)O`, the values for the Emax in test [2], in test [3] and in test [5] were 41%, 102% and 66%, respectively. Further, the EC50 in test [7] turned out to be 7.3 µM; in test [6] it was 8.9 µM; in test [8], 7.1 µM.

As for `CCCOc1cc(N2C(=O)c3ccccc3C2=O)ccc1CCc1ccc(CC(CC)C(=O)O)cc1` (racemic), the outcome in test [1] and in test [4] was inactive. Further, the figures for the Emax in test [2], in test [3] and in test [5] were 40%, 26% and 70%, respectively. The EC50 in test [7] came to 2.9 µM; in test [6], 1.7 µM; in test [8], 6.9 µM.

In the case of `CCCOc1cc(N2C(=O)c3ccccc3C2=O)ccc1CCc1ccc(C[C@H](CC)C(=O)O)cc1`, the Emax in test [2] was 54%; in test [3], 36%; in test [5] it was 87%. The EC50 in test [7] is 1.8 µM; in test [6], 1.7 µM; in test [8] it was 5.2 µM.
